A word on the IC50: it is the concentration needed to halve the response being measured. Higher therefore signals lower potency.

The source of these data is ChEMBL document CHEMBL1130046, “Modulation of melphalan resistance in glioma cells with a peripheral benzodiazepine receptor ligand-melphalan conjugate” (J Med Chem, 1997).

One test has as its system SF-126. Briefly: The compound was tested for cytotoxicity against SF-126 (human) Glioma cell lines. Type of test: functional, cell-based. The essentials: (§1)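 Adherent cells seeded in their usual medium and allowed to attach overnight at 37 °C. Drugs added fresh, melphalan in saline and others in ethanol (≤1% of well volume), then 48 h at 37 °C. SRB read-out: TCA fixation, SRB staining, dye taken up in 10 mM Tris, absorbance 560 nm. Growth expressed as % of control and IC50 calculated; two or three experiments. C6-MR selected by weekly 24 h melphalan steps starting at 10 µM. DAOY MR kept under 70-78 µM melphalan for 24 h every third passage.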

Test [1] concerns D283 Med. Nature of the test: The compound was tested for cytotoxicity against D283 MR (human) Glioma cell lines. Format: functional, cell-based.
Test [2] has as its system D283 Med. Nature of the test: Glutathione (GSH) Concentrations D 283 MR cell line in Human Medulloblastoma Cells. Type of test: functional.
Test [3] relates to Daoy. Nature of the test: Glutathione S-Transferase (GST) Activity against DAOY MR cell line in Human Medulloblastoma Cells. Type of test: functional.
The subject of test [4] is D283 Med. Nature of the test: Glutathione S-Transferase (GST) Activity against D 283 MR cell line in Human Medulloblastoma Cells. Format: functional.
In a further test the test system is RG2. Nature of the test: The compound was tested for cytotoxicity against RG-2 (Rat) Glioma cell lines. Format: functional, cell-based. The essentials: as §1
Test [5] has as its system D341 cell line. Briefly: Glutathione (GSH) Concentrations D341 cell line in Human Medulloblastoma Cells. Format: functional.
The subject of test [6] is D341 cell line. Briefly: The compound was tested for cytotoxicity against D341 (human) Glioma cell lines. Format: functional, cell-based.
In test [7] the target is T1, Translocator protein (Rattus norvegicus, UniProt P16257). Briefly: Binding affinity for PBR (peripheral benzodiazepine receptor) in rat C6 glioma cells. Format: cell-based. The method, boiled down: (§2)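 Competitive displacement of [3H]Ro 5-4864 (1 nM final, 86.9 Ci/mmol) on rat whole-brain homogenate (~200 µg protein, 50 mM Tris-HCl pH 7.4) or C6/RG-2 cell homogenate (4 µg protein, 50 mM Tris-citrate pH 7.4). Incubation 60 min at 0-4 °C, duplicate tubes. Nonspecific binding with 10 µM PK-11195. Bound ligand collected by glass-fibre filtration, counted by scintillation, fitted by nonlinear regression.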

Test [8] addresses T1, Translocator protein. Nature of the test: Binding affinity for PBR (peripheral benzodiazepine receptor) in rat RG-2 glioma cells. Format: cell-based, RG2. The essentials:
as §2

In test [9] the test system is D341 cell line. Briefly: Glutathione S-Transferase (GST) Activity against D 341cell line in Human Medulloblastoma Cells. Format: functional.
For test [10], the system named is D341 cell line. Briefly: Glutathione S-Transferase (GST) Activity against D341 MR cell line in Human Medulloblastoma Cells. Format: functional.
For test [11], the system named is D341 cell line. Briefly: The compound was tested for cytotoxicity against D341 MR (human) Glioma cell lines. Format: functional, cell-based.
A further test has as its system SF-188. Briefly: The compound was tested for cytotoxicity against SF-188 (human) Glioma cell lines. Type of test: functional, cell-based. The essentials: as §1
Test [12] has as its system Daoy. Briefly: Glutathione (GSH) Concentrations DAOY MR cell line in Human Medulloblastoma Cells. Format: functional.
For test [13], the system named is D283 Med. Briefly: Glutathione S-Transferase (GST) Activity against D283 cell line in Human Medulloblastoma Cells. Type of test: functional.
For test [14], the system named is D341 cell line. Briefly: Glutathione (GSH) Concentrations D341 MR cell line in Human Medulloblastoma Cells. Type of test: functional.
The target in test [15] is T1, Translocator protein. Nature of the test: The compound was tested for binding affinity against PBR(peripheral benzodiazepine receptor) in normal rat brain homogenate. Format: tissue-based. The essentials:
as §2

In test [16] the test system is Daoy. Briefly: Glutathione S-Transferase (GST) Activity against DAOY cell line in Human Medulloblastoma Cells. Format: functional.
Test [17] has as its system C6. Nature of the test: The compound was tested for cytotoxicity against C6-MR (Rat) Glioma cell lines. Format: functional, cell-based. The essentials: as §1
Test [18] has as its system C6. Briefly: The compound was tested for cytotoxicity against C6 (Rat) Glioma cell lines. Type of test: functional, cell-based. The method, boiled down: as §1
For test [19], the system named is Daoy. Briefly: The compound was tested for cytotoxicity against DAOY MR (human) Glioma cell lines. Format: functional, cell-based. The method, boiled down: as §1
The subject of test [20] is D283 Med. Briefly: Glutathione (GSH) Concentrations D 283 cell line in Human Medulloblastoma Cells. Type of test: functional.
The subject of test [21] is Daoy. Nature of the test: Glutathione (GSH) Concentrations DAOY cell line in Human Medulloblastoma Cells. Type of test: functional.
Test [22] concerns D283 Med. Nature of the test: The compound was tested for cytotoxicity against D283 (human) Glioma cell lines. Format: functional, cell-based.
Test [23] deals with Daoy. Nature of the test: The compound was tested for cytotoxicity against DAOY(human) […] cell lines. Type of test: functional, cell-based. The essentials: as §1
Test [24] deals with Daoy. Briefly: The compound was tested for cytotoxicity against DAOY (human) Glioma cell lines. Type of test: functional, cell-based. The essentials:
as §1

Test [25] concerns the target Translocator protein (Rattus norvegicus) (UniProt P16257). Nature of the test: Benzodiazepine receptor density in normal rat brain homogenate. Format: tissue-based. The method, boiled down: as §2
For test [26] the target is unchanged. Briefly: Benzodiazepine receptor density in rat RG-2 glioma cells. Format: cell-based. To be noted: RG2. The essentials: as §2
For test [27] the target is unchanged. Nature of the test: Benzodiazepine receptor density in rat C6 glioma cells. Format: cell-based. The method, boiled down: as §2

T1 sequence (P16257 whole entry, looked up): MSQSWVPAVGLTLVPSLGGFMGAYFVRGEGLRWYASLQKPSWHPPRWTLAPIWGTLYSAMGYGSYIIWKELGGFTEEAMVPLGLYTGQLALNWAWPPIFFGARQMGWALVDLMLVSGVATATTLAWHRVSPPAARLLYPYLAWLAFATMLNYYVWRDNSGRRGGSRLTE
Translocator protein (Rattus norvegicus), sequence (P16257 whole entry, looked up): as above

On to `CCOC(=O)[C@@H](Cc1ccc(N(CCCl)CCCl)cc1)NC(=O)CCCN1C(=O)CN=C(c2ccccc2)c2cc(Cl)ccc21`, for which the IC50 in the test with SF-126 was determined as 21 µM; in the test with D283 Med [1] it was 25 µM; in the test on RG2, 34.3 µM; in the test with D341 cell line [6], 25 µM; on Translocator protein [7], 289 µM; at Translocator protein [8], 390 µM. The IC50 in the test on D341 cell line [11] was found to be 32.8 µM; in the test with SF-188 it was 17.3 µM; at Translocator protein [15], 327 µM; in the test on C6 [17], 74.4 µM; in the test with C6 [18] it was 43.4 µM; in the test on Daoy [19] it was 29.3 µM. For the same molecule, the concentration for half-maximal inhibition (IC50) is 72.3 µM in the test on D283 Med [22] and 40 µM in the test with Daoy [23]. Moreover, the GSH in the test on D283 Med [2] is 50.7 µM/g; in the test on D341 cell line [5] it was 17.5 µM/g; in the test with Daoy [12] it was 10.8 µM/g; in the test on D341 cell line [14], 33.2 µM/g; in the test with D283 Med [20] it was 18.4 µM/g; in the test with Daoy [21], 11.4 µM/g. For the same molecule, the GST activity with Daoy [3] is reported as 84 nM min-1 (mg of protein)-1; in the test on D283 Med [4] it was 417.3 nM min-1 (mg of protein)-1; in the test on D341 cell line [9], 212.6 nM min-1 (mg of protein)-1; in the test with D341 cell line [10], 327.9 nM min-1 (mg of protein)-1; in the test on D283 Med [13], 150.6 nM min-1 (mg of protein)-1; with Daoy [16] it was 88.7 nM min-1 (mg of protein)-1.
Take `O=C1CN=C(c2ccccc2)c2cc(Cl)ccc2N1` [NORDAZEPAM]: the IC50 in the test on SF-126 is greater than 100 µM; with D283 Med [1] it was greater than 200 µM; in the test with Daoy [24], greater than 200 µM; with RG2, greater than 200 µM; in the test with D341 cell line [6], greater than 200 µM; in the test on D341 cell line [11], greater than 200 µM. Moreover, the 50% inhibitory concentration (IC50) with SF-188 is greater than 100 µM; on Translocator protein [15], 520 µM; in the test with C6 [18], greater than 200 µM; in the test with Daoy [19], greater than 200 µM; in the test on D283 Med [22], greater than 200 µM.
On to `N[C@@H](Cc1ccc(N(CCCl)CCCl)cc1)C(=O)O`, for which the IC50 came out at 103 µM in the test with SF-126; 15.2 µM in the test with RG2; 12.4 µM with D341 cell line [6]; 52.4 µM in the test with D341 cell line [11]; 35.4 µM in the test with SF-188; 74.9 µM with C6 [17]. Also, the IC50 worked out at 11 µM with C6 [18], 140 µM in the test on Daoy [19] and 6.8 µM in the test on D283 Med [22].
In the case of `CN1C(=O)CN=C(c2ccc(Cl)cc2)c2cc(Cl)ccc21` [RO-54864], the IC50 in the test with SF-126 is greater than 100 µM; in the test with RG2 it was greater than 100 µM; with SF-188 it was 138 µM; in the test with C6 [18] it was greater than 200 µM. For the same molecule, the Bmax (pM (mg of protein)-1) was 0.29 in test [25], 33 in test [26] and 22 in [27].
